The test system of series [1] is metastatic breast cancer. Conditions: cited from earlier work.
Series [2] relates to estradiol. The note with it: cited from earlier work.
Series [3] concerns tamoxifen-resistant MCF7 cells (TAMR). Conditions: higher potency/efficacy than enzalutamide; cited from earlier work.
Series [4] deals with AR, wild-type and mutated forms (e.g., F876L and T877A). The note with it: cited from earlier work.
The subject of series [5] is CYP17 lyase versus CYP17 17-α hydroxylase. The note with it: cited from earlier work.
For series [6], the system named is MCF7 (ER+/low AR expression). The note with it: higher potency/efficacy than enzalutamide; cited from earlier work.
For series [7], the system named is MDA-MB-453 cells (ER−/AR+). Conditions: higher potency/efficacy than enzalutamide; cited from earlier work.
Series [8] concerns H16N2 (AR-/PR-/low ER expression). The note with it: higher potency/efficacy than enzalutamide; cited from earlier work.
For series [9], the system named is women with locally advanced or metastatic TNBC or ER+ breast cancer. The experiment in a line: Treatment duration, discontinuations and dose modifications. It counts as in vivo, human. The note with it: all dose cohorts; Twenty-one percent. Put shortly: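 Dosing was oral, once daily, in continuous 28-day cycles. Drug was stopped for loss of clinical benefit, an adverse event precluding further participation, or withdrawal of consent. Toxicity was graded by NCI CTCAE v4.03. Evaluations were every two weeks in Cycle 1, then monthly through the end-of-treatment visit.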

The test system of series [10] is unresectable locally advanced or metastatic breast cancer. The experiment in a line: Efficacy: clinical benefit rate and tumor response. The series is classed as in vivo, human. Put shortly: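 Women with triple-negative or postmenopausal ER+/HER2− unresectable locally advanced or metastatic disease took oral 150-mg tablets once daily in continuous 28-day cycles, in de-escalating cohorts. Imaging used bone scan, CT and/or MRI matching the baseline modality, every 2 months in year one and every 3 months thereafter. Clinical benefit was stable disease, partial or complete response (RECIST 1.1), scored at 16 weeks for TNBC and 24 weeks for ER+.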

Series [11] deals with women with locally advanced or metastatic TNBC or ER+ breast cancer. In words: Phase 1 safety and tolerability: treatment-emergent adverse events and DLT. It counts as in vivo, human.
Series [12] relates to tamoxifen-resistant MCF7 xenograft. Conditions: tamoxifen-resistant MCF7 mouse xenograft, compared to enzalutamide; cited from earlier work.
Series [13] is described as follows: Pharmacokinetics after a single dose of seviteronel. The series is classed as in vivo, human. Put shortly:
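Women took a single oral dose as 150-mg tablets. Blood was drawn before dosing and at 0.5, 1, 2, 4, 6, 8 and 24 h afterward. Plasma drug was measured by LC-MS/MS, with a lower limit of quantification of 20 ng/mL (0.05 uM). Parameters were derived by noncompartmental analysis.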

The mark [14] stands for this setting: randomized phase 2, metastatic ER+ breast cancer, N = 297.
[15] abbreviates: phase 2 TBCRC011, AR+ (ER−/PR−) metastatic breast cancer, N = 26.
[16] abbreviates: MDV3100-11, AR+ TNBC, N = 118, intent to treat AR > 0%, ref (12).

Each structure is given as a SMILES string. Where two headings read alike, the source gives them in different places.

As for `C=C1C[C@@H]2[C@H](CC[C@]3(C)C(=O)CC[C@@H]23)[C@@]2(C)C=CC(=O)C=C12` [exemestane], in series [1] (setting [14]), the “Median PFS” value is recorded as 3.7 months.
`N#Cc1ccc(C(c2ccc(C#N)cc2)n2cncn2)cc1` [letrozole]: the Decline in estradiol entry in series [2] (postmenopausal women with ER+ BC, by 3 months of treatment) is “approximately 36%”.
In the case of `CC(O)(CS(=O)(=O)c1ccc(F)cc1)C(=O)Nc1ccc(C#N)c(C(F)(F)F)c1` (stereo not shown) [bicalutamide], in series [1] (setting [15]), the “24-week CBR” value was 19%, the “Median progression-free survival (PFS)” value is on record as 12 weeks and the Objective responses result was “no objective responses”.
Consider `C[C@]12CC[C@H](O)CC1=CC[C@@H]1[C@@H]2CC[C@]2(C)C(c3cccnc3)=CC[C@@H]12` [abiraterone], for which the “24-month CBR” value is recorded as 20% in [1] (metastatic AR+ TNBC, N = 30, evaluable AR ≥ 10%) and 22% in series [1] (metastatic ER+/AR+ breast cancer, N = 32, evaluable AR ≥ 1%). The “Median PFS” value in series [1] (setting [14]) is 3.7 months.
Consider `CNC(=O)c1ccc(N2C(=S)N(c3ccc(C#N)c(C(F)(F)F)c3)C(=O)C2(C)C)cc1F` [enzalutamide], for which, in [1] (setting [16]), the “16-week CBR” value is given as 25%, the “24-week CBR” value was 20% and the “Median PFS” value is 12.6 weeks. Besides, the Increase in estradiol in [2] (given in combination with anastrozole) is reported as 40%. The Increase in estradiol in series [2] (given in combination with exemestane) was 13%.
Turning to `CC(C)[C@](O)(c1ccc2cc(OC(F)F)c(OC(F)F)cc2c1)c1c[nH]nn1` [Seviteronel], the “Growth of tamoxifen-resistant MCF7 cells” value in series [3] is listed as “inhibited”. The AR inhibition mechanism entry in series [4] was “competitive antagonism”. For the same molecule, in series [5], the “Selectivity for CYP17 lyase versus CYP17 17-α hydroxylase inhibition” value is “approximately 10 fold”. For the same molecule, the “Estrogen-stimulated proliferation and cell growth in a soft agar assay” value in series [6] was “inhibited”. Also, in series [7], the DHT-stimulated growth result is listed as “inhibited”. Moreover, the Cellular proliferation result in series [8] was “inhibited”. For the same molecule, the “Subjects with a dose reduction due to an AE” value in series [9] is 4/19. Also, the “Subjects reaching at least CBR16” value in [10] (450 mg QD cohort (RP2D), 2 TNBC CBR16 and 2 ER+ CBR24) is recorded as 4 of 7. Also, the “Subjects reaching CBR24 (24-week clinical benefit rate)” value in series [10] (across dose groups, 2 of 19 subjects) came to 11%. The “Subjects reaching at least CBR16 (16-week clinical benefit rate)” value in [10] (across dose groups, Five of 19 subjects) is reported as 26.3%. In addition, the Objective tumor responses result in series [10] (all dose cohorts) was “no objective tumor responses”. For the same molecule, the Deaths reported in series [11] (all considered unrelated to study drug (disease progression n=2, hepatic failure n=1, ischemic stroke n=1)) was 4. Moreover, in [11] (female, human, in vivo), the “Fatigue, AE incidence” value is on record as 37%; the “Nausea, AE incidence” value is recorded as 42%; the “Subjects with SAE Gr 3 or greater” value was 12 subjects; the “Tremor, AE incidence” value is on record as 42%. Moreover, in [11] (female, human, in vivo), the “Vomiting, AE incidence” value stood at 37%. Moreover, in [11] (female, human, in vivo, po), the “Recommended phase 2 dose (RP2D) in women” value was 450 mg QD. Also, in [11] (in vivo), the Hepatic transaminase elevation result is listed as “not associated with hepatic transaminase elevation”; the Hypokalemia result was “not seen”; the “Serious adverse events (SAE) Gr 3 or greater, number of events” value is “Fifteen”. In addition, the Tolerability result in [11] (in vivo, po) is reported as “generally well tolerated”. Also, in series [12], the Survival entry was “increased survival” and the Tumor growth entry is “inhibited tumor growth”. In addition, the half-life (usually the time needed for the level to fall by half in the phase considered) in [13] (female, human, plasma, oral, 750 mg, Half-life, single dose, across 450, 600, 750 mg) is 6.4 to 8.4 h. Besides, the “Dose relationship of peak and trough plasma concentrations and AUC” value in [13] (single dose, 450-750 mg, women) is recorded as “dose-proportional relationship”. In addition, the “Relationship between exposure and body surface area and body mass index” value in series [13] (three dose levels combined) is “moderate relationship”.
